Results published in ChEMBL document CHEMBL4145640, “De Novo Design, Synthesis, and Biological Evaluation of 3,4-Disubstituted Pyrrolidine Sulfonamides as Potent and Selective Glycine Transporter 1 Competitive Inhibitors” (J Med Chem, 2018).

Tested on: not listed separately
Experiment: Unbound intrinsic clearance in human liver microsomes at 0.5 uM incubated for 4 hrs by equilibrium dialysis and LC-MS/MS method
Format: ADME, microsome
Details: not given

| CL free [L/h/kg] | Structure (SMILES) |
| --- | --- |
| 15 | Cn1cnc(S(=O)(=O)N2CC(Nc3ccccc3)C(c3ccccc3)C2)c1 (racemic) |
| 49 | Cc1cccc(NC2CN(S(=O)(=O)c3cn(C)cn3)CC2c2ccccc2)c1 (racemic) |
| 203 | Cn1cnc(S(=O)(=O)N2CC(Nc3cccc(Cl)c3)C(c3ccc(F)cc3)C2)c1 (racemic) |
| 87 | Cn1cnc(S(=O)(=O)N2CC(Nc3cccc(Cl)c3)C(c3cccc(F)c3)C2)c1 (racemic) |

Target: T1, Sodium- and chloride-dependent glycine transporter 1 (Homo sapiens, UniProt P48067)
T1 sequence (P48067 whole entry): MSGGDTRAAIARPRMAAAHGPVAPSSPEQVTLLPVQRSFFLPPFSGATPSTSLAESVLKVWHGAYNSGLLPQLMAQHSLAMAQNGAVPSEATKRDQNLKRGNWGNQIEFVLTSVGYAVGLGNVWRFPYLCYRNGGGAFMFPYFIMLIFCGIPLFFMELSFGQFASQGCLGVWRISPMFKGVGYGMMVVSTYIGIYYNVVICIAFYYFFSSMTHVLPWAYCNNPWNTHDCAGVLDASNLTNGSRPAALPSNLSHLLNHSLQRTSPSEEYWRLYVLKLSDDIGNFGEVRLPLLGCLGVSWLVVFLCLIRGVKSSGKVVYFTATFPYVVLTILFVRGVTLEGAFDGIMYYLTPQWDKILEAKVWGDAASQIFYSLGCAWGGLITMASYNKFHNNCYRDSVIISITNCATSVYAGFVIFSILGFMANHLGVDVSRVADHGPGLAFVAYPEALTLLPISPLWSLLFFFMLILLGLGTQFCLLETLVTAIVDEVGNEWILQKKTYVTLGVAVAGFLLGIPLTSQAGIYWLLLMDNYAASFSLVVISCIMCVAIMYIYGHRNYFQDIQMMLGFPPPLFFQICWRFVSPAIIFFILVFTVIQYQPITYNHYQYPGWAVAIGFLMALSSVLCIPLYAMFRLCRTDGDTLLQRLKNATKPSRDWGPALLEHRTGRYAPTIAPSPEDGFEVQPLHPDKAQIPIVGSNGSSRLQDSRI
Experiment: Inhibition of [3H]N-Methyl-SSR504734 binding to human recombinant GlyT1c expressed in CHO cell membranes incubated for 1 hr by liquid scintillation spectrometry
Details: not given

| Ki [µM] | Structure (SMILES) |
| --- | --- |
| 0.199 | Cn1cnc(S(=O)(=O)N2CC(Nc3ccccc3)C(c3ccccc3)C2)c1 (racemic) |
| 0.017 to 0.018 | Cc1cccc(NC2CN(S(=O)(=O)c3cn(C)cn3)CC2c2ccccc2)c1 (racemic) |
| 0.003 | Cn1cnc(S(=O)(=O)N2CC(Nc3cccc(Cl)c3)C(c3ccc(F)cc3)C2)c1 (racemic) |

Further lines, the compound ahead of its results:

| Structure (SMILES) | Ki [µM] |
| --- | --- |
| Cn1cnc(S(=O)(=O)N2CC(Nc3cccc(C(F)(F)F)c3)C(c3ccccc3)C2)c1 (racemic) | 0.008 |
| Cn1cnc(S(=O)(=O)N2CC(Nc3cccc(Cl)c3)C(c3cccc(F)c3)C2)c1 (racemic) | 0.042 |

Tested on: Mus musculus
Experiment: Inhibition of L687,414-induced hyperactivity in mouse at 1 mg/kg, ip dosed before test
Format: functional
Details: not given

| Structure (SMILES) | inhibition in vivo at 1 mg/kg [%] |
| --- | --- |
| Cn1cnc(S(=O)(=O)N2C[C@H](Nc3ccc(F)c(OC(F)(F)F)c3)[C@@H](c3ccc(F)cc3)C2)c1 | 100 |

Tested on: Salmonella typhimurium
Experiment: Genotoxicity in Salmonella typhimurium TA100 assessed as induction of mutagenicity by measuring revertant colonies at 0.3 to 1000 ug/well incubated for 48 hrs in presence of liver S9 fraction by mini Ames test
Format: toxicity, organism-based
Details: salmonella enterica subsp. enterica serovar typhimurium, s9, 48 h

| Structure (SMILES) | Activity |
| --- | --- |
| Cn1cnc(S(=O)(=O)N2CC(Nc3ccccc3)C(c3ccccc3)C2)c1 (racemic) | Non-Toxic |
| Cn1cnc(S(=O)(=O)N2CC(Nc3cccc(C(F)(F)F)c3)C(c3ccccc3)C2)c1 (racemic) | Non-Toxic |
| Cn1cnc(S(=O)(=O)N2CC(Nc3cncc(C(F)(F)F)c3)C(c3ccc(F)cc3)C2)c1 (racemic) | Non-Toxic |
| Cc1cccc(NC2CN(S(=O)(=O)c3cn(C)cn3)CC2c2ccccc2)c1 (racemic) | Non-Toxic |
| Cn1cnc(S(=O)(=O)N2CC(Nc3cccc(Cl)c3)C(c3ccc(F)cc3)C2)c1 (racemic) | Non-Toxic |
| Cn1cnc(S(=O)(=O)N2CC(Nc3cccc(C(F)(F)F)c3)C(c3cccnc3)C2)c1 (racemic) | Non-Toxic |
| Cn1cnc(S(=O)(=O)N2CC(Nc3cccc(Cl)c3)C(c3cccc(F)c3)C2)c1 (racemic) | Non-Toxic |

Tested on: not listed separately
Experiment: Stability in pH 7 buffer at 1 mg assessed as compound hydrolysis after several days at room temperature by LC/MS analysis
Format: physicochemical
Details: not given

| Stability | Structure (SMILES) |
| --- | --- |
| Stable | Cn1cnc(S(=O)(=O)N2C[C@H]([C@@H]3CCCO3)[C@@H](Nc3cccc(OC(F)(F)F)c3)C2)c1 |

Tested on: not listed separately
Experiment: Ratio of free drug level in brain to plasma in rat
Format: ADME
Details: read-out: BPR

| Kp uu | Structure (SMILES) |
| --- | --- |
| 0.6 | Cc1cccc(NC2CN(S(=O)(=O)c3cn(C)cn3)CC2c2ccccc2)c1 (racemic) |
| 1.7 | Cn1cnc(S(=O)(=O)N2CC(Nc3cccc(Cl)c3)C(c3ccc(F)cc3)C2)c1 (racemic) |

Tested on: Salmonella typhimurium
Experiment: Genotoxicity in Salmonella typhimurium TA98 assessed as induction of mutagenicity by measuring revertant colonies at 0.3 to 1000 ug/well incubated for 48 hrs in presence of liver S9 fraction by mini Ames test
Format: toxicity, organism-based
Details: salmonella enterica subsp. enterica serovar typhimurium, s9, 48 h

| Structure (SMILES) | Activity |
| --- | --- |
| Cn1cnc(S(=O)(=O)N2CC(Nc3ccccc3)C(c3ccccc3)C2)c1 (racemic) | Non-Toxic |
| Cn1cnc(S(=O)(=O)N2CC(Nc3cccc(C(F)(F)F)c3)C(c3ccccc3)C2)c1 (racemic) | Non-Toxic |
| Cn1cnc(S(=O)(=O)N2CC(Nc3cncc(C(F)(F)F)c3)C(c3ccc(F)cc3)C2)c1 (racemic) | Non-Toxic |
| Cc1cccc(NC2CN(S(=O)(=O)c3cn(C)cn3)CC2c2ccccc2)c1 (racemic) | Non-Toxic |
| Cn1cnc(S(=O)(=O)N2CC(Nc3cccc(Cl)c3)C(c3ccc(F)cc3)C2)c1 (racemic) | Non-Toxic |
| Cn1cnc(S(=O)(=O)N2CC(Nc3cccc(C(F)(F)F)c3)C(c3cccnc3)C2)c1 (racemic) | Non-Toxic |
| Cn1cnc(S(=O)(=O)N2CC(Nc3cccc(Cl)c3)C(c3cccc(F)c3)C2)c1 (racemic) | Non-Toxic |

Tested on: MDR1 (P-gp)
Experiment: Efflux ratio in MDCK2-MDR1 cells at 1 uM incubated for 1 hr by LC-MS/MS method
Format: ADME, cell-based, Canis lupus familiaris
Details: dog, MDCK-MDR1
How it was run: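 MDCK II cells transfected with MDR1 (human P-gp, lowered canine P-gp) seeded on transwell inserts at 300,000 cells/cm2, media changed day 2, assayed day 4 or 5. Dosed apical or basolateral at 1 µM final (1 mM DMSO stock, 0.1% DMSO) in HBSS + glucose, duplicate, 37 °C for 1 h. Receiver and donor sampled, LC-MS/MS with buspirone internal standard; Papp from ΔQ/Δt·1/(A·C0).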

| efflux ratio at 1 h, 1 µM | Structure (SMILES) |
| --- | --- |
| 0.9 | Cn1cnc(S(=O)(=O)N2CC(Nc3ccccc3)C(c3ccccc3)C2)c1 (racemic) |
| 0.9 | Cc1cccc(NC2CN(S(=O)(=O)c3cn(C)cn3)CC2c2ccccc2)c1 (racemic) |
| 1.1 | Cn1cnc(S(=O)(=O)N2CC(Nc3cccc(Cl)c3)C(c3ccc(F)cc3)C2)c1 (racemic) |
| 1 | Cn1cnc(S(=O)(=O)N2CC(Nc3cccc(Cl)c3)C(c3cccc(F)c3)C2)c1 (racemic) |

Tested on: not listed separately
Experiment: Unbound intrinsic clearance in rat liver microsomes at 0.5 uM incubated for 4 hrs by equilibrium dialysis and LC-MS/MS method
Format: ADME, microsome
Details: not given

| CL free [L/h/kg] | Structure (SMILES) |
| --- | --- |
| 57 | Cn1cnc(S(=O)(=O)N2CC(Nc3ccccc3)C(c3ccccc3)C2)c1 (racemic) |
| 119 | Cc1cccc(NC2CN(S(=O)(=O)c3cn(C)cn3)CC2c2ccccc2)c1 (racemic) |
| 350 | Cn1cnc(S(=O)(=O)N2CC(Nc3cccc(Cl)c3)C(c3ccc(F)cc3)C2)c1 (racemic) |
| 266 | Cn1cnc(S(=O)(=O)N2CC(Nc3cccc(Cl)c3)C(c3cccc(F)c3)C2)c1 (racemic) |
